In brackets after ≈: the same amount, converted by molar mass.
Assays:
[1] = system: Bacteroides thetaiotaomicron; assay: Antimicrobial activity against Bacteroides thetaiotaomicron assessed as percent susceptible isolates after 48 hrs by agar dilution method; type: functional
[2] = system: Clostridium perfringens; assay: Antimicrobial activity against Clostridium perfringens assessed as percent susceptible isolates after 48 hrs by agar dilution method; type: functional
[3] = system: Parvimonas micra; assay: Antimicrobial activity against Peptostreptococcus micros after 48 hrs by agar dilution method; type: functional
In short: (§1)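 CLSI agar dilution (M11-A7); inoculum 10^5 CFU applied by replicator; plates incubated anaerobically 48 h at 37°C. For piperacillin-tazobactam, tazobactam held constant at 4 μg/ml.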

[4] = system: Bifidobacterium adolescentis; assay: Antimicrobial activity against Bifidobacterium adolescentis assessed as percent resistant isolates after 48 hrs by agar dilution method; type: functional
In short: (§2)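 CLSI agar dilution on recent Korean clinical anaerobe isolates. Inoculum 10^5 CFU per spot by replicator. Plates incubated in an anaerobic chamber at 37°C for 48 h. For piperacillin plus tazobactam, tazobactam was held constant at 4 μg/ml. Resistance and susceptibility rates derived from MICs.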

[5] = system: Bifidobacterium sp.; assay: Antimicrobial activity against Bifidobacterium sp. assessed as percent susceptible isolates after 48 hrs by agar dilution method; type: functional; in short: as §1
[6] = system: Actinomyces naeslundii; assay: Antimicrobial activity against Actinomyces naeslundii assessed as percent susceptible isolates after 48 hrs by agar dilution method; type: functional
[7] = system: Eubacterium sp.; assay: Antimicrobial activity against Eubacterium sp. assessed as percent resistant isolates after 48 hrs by agar dilution method; type: functional; in short: as §2
[8] = system: Peptostreptococcus anaerobius; assay: Antimicrobial activity against Peptostreptococcus anaerobius after 48 hrs by agar dilution method; type: functional; in short: as §1
[9] = system: Phocaeicola vulgatus; assay: Antimicrobial activity against Bacteroides vulgatus assessed as percent susceptible isolates after 48 hrs by agar dilution method; type: functional
[10] = system: Bacteroides ovatus; assay: Antimicrobial activity against Bacteroides ovatus after 48 hrs by agar dilution method; type: functional
In short: (§3)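 MICs on clinical anaerobe isolates by the CLSI agar dilution method. Inoculum of 10^5 CFU applied with a Steers replicator. Plates incubated 48 h at 37°C in an anaerobic chamber.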

[11] = system: Bacteroides caccae; assay: Antimicrobial activity against Bacteroides caccae assessed as percent susceptible isolates after 48 hrs by agar dilution method; type: functional
[12] = system: Peptoniphilus asaccharolyticus; assay: Antimicrobial activity against Peptoniphilus asaccharolyticus after 48 hrs by agar dilution method; type: functional; in short: as §1
[13] = system: Bacteroides thetaiotaomicron; assay: Antimicrobial activity against Bacteroides thetaiotaomicron assessed as percent resistant isolates after 48 hrs by agar dilution method; type: functional; in short: as §2
[14] = system: Fusobacterium varium; assay: Antimicrobial activity against Fusobacterium varium after 48 hrs by agar dilution method; type: functional; in short: as §1
[15] = system: Bifidobacterium sp.; assay: Antimicrobial activity against Bifidobacterium sp. assessed as percent resistant isolates after 48 hrs by agar dilution method; type: functional; in short: as §2
[16] = system: Actinomyces israelii; assay: Antimicrobial activity against Actinomyces israelii after 48 hrs by agar dilution method; type: functional; in short: as §3
[17] = system: Bifidobacterium adolescentis; assay: Antimicrobial activity against Bifidobacterium adolescentis assessed as percent susceptible isolates after 48 hrs by agar dilution method; type: functional
[18] = system: Bacteroides ovatus; assay: Antimicrobial activity against Bacteroides ovatus assessed as percent resistant isolates after 48 hrs by agar dilution method; type: functional; in short: as §2
[19] = system: Clostridioides difficile; assay: Antimicrobial activity against Clostridium difficile assessed as percent resistant isolates after 48 hrs by agar dilution method; type: functional
[20] = system: Schaalia odontolytica; assay: Antimicrobial activity against Actinomyces odontolyticus assessed as percent resistant isolates after 48 hrs by agar dilution method; type: functional; in short: as §2
[21] = system: Clostridium perfringens; assay: Antimicrobial activity against Clostridium perfringens after 48 hrs by agar dilution method; type: functional
[22] = system: Eggerthella lenta; assay: Antimicrobial activity against Eubacterium lentum after 48 hrs by agar dilution method; type: functional; in short: as §1
[23] = system: Eubacterium sp.; assay: Antimicrobial activity against Eubacterium sp. after 48 hrs by agar dilution method; type: functional; in short: as §1
[24] = system: Schaalia meyeri; assay: Antimicrobial activity against Actinomyces meyeri assessed as percent resistant isolates after 48 hrs by agar dilution method; type: functional; in short: as §2
[25] = system: Anaerococcus prevotii; assay: Antimicrobial activity against Anaerococcus prevotii after 48 hrs by agar dilution method; type: functional; in short: as §3
[26] = system: Hoylesella oralis; assay: Antimicrobial activity against Prevotella oralis assessed as percent resistant isolates after 48 hrs by agar dilution method; type: functional; in short: as §2
[27] = system: Peptostreptococcus anaerobius; assay: Antimicrobial activity against Peptostreptococcus anaerobius assessed as percent susceptible isolates after 48 hrs by agar dilution method; type: functional; in short: as §2
[28] = system: Bifidobacterium sp.; assay: Antimicrobial activity against Bifidobacterium sp. after 48 hrs by agar dilution method; type: functional; in short: as §3
[29] = system: Eggerthella lenta; assay: Antimicrobial activity against Eubacterium lentum assessed as percent susceptible isolates after 48 hrs by agar dilution method; type: functional; in short: as §1
[30] = system: Fusobacterium nucleatum; assay: Antimicrobial activity against Fusobacterium nucleatum after 48 hrs by agar dilution method; type: functional; in short: as §1
[31] = system: Prevotella intermedia; assay: Antimicrobial activity against Prevotella intermedia after 48 hrs by agar dilution method; type: functional; in short: as §1
[32] = system: Clostridioides difficile; assay: Antimicrobial activity against Clostridium difficile after 48 hrs by agar dilution method; type: functional
[33] = system: Prevotella bivia; assay: Antimicrobial activity against Prevotella bivia assessed as percent resistant isolates after 48 hrs by agar dilution method; type: functional; in short: as §2
[34] = system: Prevotella buccae; assay: Antimicrobial activity against Prevotella buccae assessed as percent susceptible isolates after 48 hrs by agar dilution method; type: functional, Segatella buccae; in short: as §1
[35] = system: Bacteroides caccae; assay: Antimicrobial activity against Bacteroides caccae after 48 hrs by agar dilution method; type: functional; in short: as §3
[36] = system: Parvimonas micra; assay: Antimicrobial activity against Peptostreptococcus micros assessed as percent susceptible isolates after 48 hrs by agar dilution method; type: functional; in short: as §2
[37] = system: Prevotella bivia; assay: Antimicrobial activity against Prevotella bivia assessed as percent susceptible isolates after 48 hrs by agar dilution method; type: functional; in short: as §1
[38] = system: Actinomyces israelii; assay: Antimicrobial activity against Actinomyces israelii assessed as percent resistant isolates after 48 hrs by agar dilution method; type: functional; in short: as §2
[39] = system: Bacteroides fragilis; assay: Antimicrobial activity against Bacteroides fragilis assessed as percent resistant isolates after 48 hrs by agar dilution method; type: functional; in short: as §2
[40] = system: Finegoldia magna; assay: Antimicrobial activity against Finegoldia magna after 48 hrs by agar dilution method; type: functional; in short: as §1
[41] = system: Schaalia meyeri; assay: Antimicrobial activity against Actinomyces meyeri assessed as percent susceptible isolates after 48 hrs by agar dilution method; type: functional
[42] = system: Anaerococcus prevotii; assay: Antimicrobial activity against Anaerococcus prevotii assessed as percent resistant isolates after 48 hrs by agar dilution method; type: functional; in short: as §2
[43] = system: Actinomyces israelii; assay: Antimicrobial activity against Actinomyces israelii assessed as percent susceptible isolates after 48 hrs by agar dilution method; type: functional
[44] = system: Parabacteroides distasonis; assay: Antimicrobial activity against Bacteroides distasonis after 48 hrs by agar dilution method; type: functional; in short: as §3
[45] = system: Prevotella intermedia; assay: Antimicrobial activity against Prevotella intermedia assessed as percent susceptible isolates after 48 hrs by agar dilution method; type: functional; in short: as §1
[46] = system: Hoylesella oralis; assay: Antimicrobial activity against Prevotella oralis assessed as percent susceptible isolates after 48 hrs by agar dilution method; type: functional
In short: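 CLSI agar dilution MIC testing of clinical isolates. 10^5 CFU spotted by replicator, plates incubated 48 h at 37°C in an anaerobic chamber. Susceptibility rates derived from the MICs.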

[47] = system: Prevotella buccae; assay: Antimicrobial activity against Prevotella buccae after 48 hrs by agar dilution method; type: functional; conditions: Segatella buccae; in short: as §1

O=C(N[C@H](CO)[C@H](O)c1ccc([N+](=O)[O-])cc1)C(Cl)Cl [CHLORAMPHENICOL]
Activity [1]: 98%
Activity [2]: 100%
MIC50 [3]: 2 µg/mL (≈ 6.19 µM)
MIC90 [3]: 2 µg/mL (≈ 6.19 µM)
Activity [4]: 0%
Activity [5]: 92%
Activity [6]: 92%
Activity [7]: 0%
MIC50 [8]: 2 µg/mL (≈ 6.19 µM)
MIC90 [8]: 2 µg/mL (≈ 6.19 µM)
Activity [9]: 98%
MIC [10]: 4 µg/mL (≈ 12.4 µM)
MIC50 [10]: 4 µg/mL (≈ 12.4 µM)
MIC90 [10]: 8 µg/mL (≈ 24.8 µM)
Activity [11]: 98%
MIC50 [12]: 2 µg/mL (≈ 6.19 µM)
MIC90 [12]: 4 µg/mL (≈ 12.4 µM)
Activity [13]: 0%
MIC [14]: 0.13 µg/mL (≈ 0.402 µM)
Activity [15]: 0%
MIC [16]: 1 µg/mL (≈ 3.09 µM)
MIC50 [16]: 1 µg/mL (≈ 3.09 µM)
MIC90 [16]: 2 µg/mL (≈ 6.19 µM)
Activity [17]: 92%
Activity [18]: 0%
Activity [19]: 0%
Activity [20]: 0%
MIC50 [21]: 4 µg/mL (≈ 12.4 µM)
MIC90 [21]: 4 µg/mL (≈ 12.4 µM)
MIC [22]: 1 µg/mL (≈ 3.09 µM)
MIC50 [22]: 1 µg/mL (≈ 3.09 µM)
MIC90 [22]: 2 µg/mL (≈ 6.19 µM)
MIC [23]: 1 µg/mL (≈ 3.09 µM)
MIC50 [23]: 1 µg/mL (≈ 3.09 µM)
MIC90 [23]: 2 µg/mL (≈ 6.19 µM)
Activity [24]: 0%
MIC50 [25]: 4 µg/mL (≈ 12.4 µM)
MIC90 [25]: 8 µg/mL (≈ 24.8 µM)
Activity [26]: 0%
Activity [27]: 100%
MIC [28]: 1 µg/mL (≈ 3.09 µM)
MIC50 [28]: 1 µg/mL (≈ 3.09 µM)
MIC90 [28]: 2 µg/mL (≈ 6.19 µM)
Activity [29]: 92%
MIC [30]: 0.13 µg/mL (≈ 0.402 µM)
MIC [31]: 0.5 µg/mL (≈ 1.55 µM)
MIC50 [31]: 0.5 µg/mL (≈ 1.55 µM)
MIC90 [31]: 1 µg/mL (≈ 3.09 µM)
MIC50 [32]: 4 µg/mL (≈ 12.4 µM)
MIC90 [32]: 16 µg/mL (≈ 49.5 µM)
Activity [33]: 0%
Activity [34]: 100%
MIC [35]: 4 µg/mL (≈ 12.4 µM)
MIC50 [35]: 4 µg/mL (≈ 12.4 µM)
MIC90 [35]: 8 µg/mL (≈ 24.8 µM)
Activity [36]: 0%
Activity [37]: 100%
Activity [38]: 0%
Activity [39]: 0%
MIC50 [40]: 4 µg/mL (≈ 12.4 µM)
MIC90 [40]: 4 µg/mL (≈ 12.4 µM)
Activity [41]: 92%
Activity [42]: 0%
Activity [43]: 92%
MIC [44]: 4 µg/mL (≈ 12.4 µM)
MIC50 [44]: 4 µg/mL (≈ 12.4 µM)
MIC90 [44]: 8 µg/mL (≈ 24.8 µM)
Activity [45]: 100%
Activity [46]: 100%
MIC50 [47]: 4 µg/mL (≈ 12.4 µM)
MIC90 [47]: 8 µg/mL (≈ 24.8 µM)
